This note sets out measurements from the EternaBench riboswitch data.

In this series the test system is MS2 coat protein. In words: apparent Kd, MS2 coat protein; higher = weaker binding; RNA-MaP array; FMN 200 µM where present. The method, boiled down: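 Two titrations, one without ligand and one with constant ligand, were run with SNAP-549-labelled MS2 coat protein from 0.7 or 1.5 nM, doubling to 3 µM. The targets were designs transcribed by stalled E. coli RNA polymerase on Illumina sequencing-chip clusters, in 100 mM Tris-HCl pH 7.5, 80 mM KCl, 4 mM MgCl2, BSA, DTT, yeast tRNA and Tween-20. The apparent Kd is the median of filtered per-cluster binding-curve fits, with green signal normalised to red-channel RNA signal and control-cluster median Fmax.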

[1] abbreviates: designed as: ON switch for flavin mononucleotide, no ligand.
The mark [2] stands for this setting: ligand present: flavin mononucleotide, designed as: ON switch for flavin mononucleotide.
Where [3] appears, read: designed as: OFF switch for flavin mononucleotide, no ligand.
[4] abbreviates: ligand present: flavin mononucleotide, designed as: OFF switch for flavin mononucleotide.

One may read the apparent Kd as the concentration giving half-maximal binding under the conditions of the assay. “CGCUAUGACAUAGGAUAUUGGUACAUGAGGAUCACCCAUGUCAACUUUUUAGCAUAAUUUGUUGACAAGAAGGAUGUGGUAGCG”: the “apparent Kd” value runs as follows: under setting [1], 0.0541 µM; under setting [2], 0.0126 µM. The matching figures for “GGGUGGCGUAGAGGAUAUGUGUUACAUGAGGAUCACCCAUGUGCAUAUGAUGUUCGUGUGUCUGCAUAGAAGGCUACGUCGCUA”: 0.0283 µM and 0.0276 µM. On to “GUAGCAUACCGAGGAUAUUCAUAUAAUACAUGAGGAUCACCCAUGUUAUAUAGGCGAAAGCCUUGGGAGAAGGCGGAAUGCUAC”, for which, under setting [2], the “apparent Kd” value amounted to 0.0108 µM. As to “AAUUAGGUCACAGGAUAUACAUCAUCCAUAGAUGUAGAAGGGUGUCAAAAUAAUAUCUGACAUGAGGAUCACCCAUGUUUCCAC”, the “apparent Kd” value by setting is: under setting [1], 0.0195 µM; under setting [2], 0.00897 µM.

For the sequence “UACAUGAGGAUCACCCAUGUUUUGUCGUGUAUGGUAUUUAUCUAGGAUAUCAAUUUACUUAUUUAUGAGAAGGAGAAUAUUAAU”, the “apparent Kd” value is, setting by setting: under setting [3], 0.0324 µM; under setting [4], 0.0313 µM.

As for “GAAUAGAAAGAUUAAUAUGAUUACAUGAGGAUCACCCAUGUAUAGGAUAUCGACGUCAAUGACGUCGAGAAGGAUACAUAAUAA”, the “apparent Kd” value under setting [3] was 0.0145 µM and the “apparent Kd” value under setting [4] came out at 0.0261 µM. The corresponding values for “AUUAUAUAGAAAGGAUAUAGAUUAUUAUUUUAACAUGAGGAUCACCCAUGUAGCCUUAUGUAUAACUAGAAGGUUCAUUUAUUA” are 0.0728 µM and 0.0944 µM. “GGGAGACAUGAGGAUCACCCAUGUGAAAACGUGGCAGGAUAUGGAUGGAAACCAUACUGUCCAGAAGGGCCUUGUC”: the “apparent Kd” value is, setting by setting: under setting [1], 0.0474 µM; under setting [2], 0.0378 µM. The matching figures for “AACAGGUUCACAUGAGGAUCACCCAUGUUAGCCUAAUGUAGGAGAAGGACGGUAGCUGGGCUGACGUAGGAUAUCCUACUGUGA”: 0.00508 µM and 0.00511 µM. The matching figures for “UGUUGUAUUACAGGAUAUCUAGUAUUUUUAAUUAGAGAAGGGUAUUCACAUGAGGAUCACCCAUGUAUAUACGAGGAAGUUGUG”: 0.0433 µM and 0.0431 µM. “UAUAAUCGAGGAUAUACAUGAGGAUCACCCAUGUGUUGCCGCGUGACAUGAUCGUCAGGUAGAAGGCGAUUAUA”: the “apparent Kd” value runs as follows: under setting [3], 0.189 µM; under setting [4], 0.0397 µM. The corresponding values for “AUAUAAAUAUAGGAUAUCGAAUUUAUUAAUUAUCGAGAAGGAUAAACAUGAGGAUCACCCAUGUGGUAUCAUGG” are 0.366 µM and 0.336 µM. Consider “GCAGCGCCUGACAUGAGGAUCACCCAUGUUAGAUUGUUAAGUCAGGAUAUAGUCUAGAAACUAGACUAGAAGGGAUUUGCUGCU”, for which the “apparent Kd” value under setting [1] is 0.00908 µM and the “apparent Kd” value under setting [2] turned out to be 0.00683 µM. The corresponding values for “UGGAUCAUGGGAGGAUAUCCUCAAGAGACAUGAGGAUCACCCAUGUAUUAUAUGCCUCAUGGCAUGGAGAAGGCCCAUGAUCCU” are 0.176 µM and 0.161 µM. For “AAGGAUAGAGGAUAUACAUAGAUACAGAUUCAUGUAAUCCUACAUGAGGAUCACCCAUGUAGAAGGCUAUCCUA”, the “apparent Kd” value under setting [3] is 0.0158 µM and the “apparent Kd” value under setting [4] is 0.0583 µM. As to “UUUUGUUUACAAGGAUAUCAAUUAUUUAUACUUCCUACAUGAGGAUCACCCAUGUUUUUAUAUUUUGAGAAGGUGUAAUGUCGG”, the “apparent Kd” value is, setting by setting: under setting [1], 0.0404 µM; under setting [2], 0.039 µM. On to “AUUAUGCAGCAGGAUAUCGAUCCGCGGUAUGAUCGAGAAGGGCUGACAUGAGGAUCACCCAUGUGCGUCCUAGG”, for which the “apparent Kd” value by setting is: under setting [3], 0.0398 µM; under setting [4], 0.147 µM. The corresponding values for “GGUUGUGUGUAAGGAUAUGCAUCACUGAGAAAUUUAGUGAGGAAGAUCACAUGAGGAUCACCCAUGUAGAAGGUACACACGUGG” are 0.0106 µM and 0.0501 µM. The matching figures for “UUACUAUUGGAGAAGGGUCGAUCAUAUAGAAUGACAGGAUAUCCAACAUGAGGAUCACCCAUGUUUCACCCAUAUGAGGAUCAC”: 0.102 µM and 0.031 µM. As to “UGGUACAUGGGAGGAUAUGGGUUGUUAACAUGAGGAUCACCCAUGUUAUGCCGAAAGGCAAAGAACUAGAAGGCCCAUGUACCU”, the “apparent Kd” value is, setting by setting: under setting [1], 0.0219 µM; under setting [2], 0.0164 µM. Regarding “CGGGCUGCCAGAGGAUAAUGGACAUGAGGAUCACCCAUGUGUCAGGAUAUGGGUUUCACAUGGACUCAGAAGGGACCAGCCCGA”, the “apparent Kd” value amounted to 0.0825 µM under setting [1] and 0.0224 µM under setting [2]. On to “UUUUACCGAGGAUAUACAUAUAAAUAAUAAUCCUCAUUAUUACAUGAGGAUCACCCAUGUAGAAGGCGGAUUUU”, for which the “apparent Kd” value is, setting by setting: under setting [3], 0.0892 µM; under setting [4], 0.0668 µM.

“UGAUAGGACAGAGGAUAUACGAAAGGCGAUCCAUACAUGAGGAUCACCCAUGUAGAAGGCUGUCCUAUCUAAGUCGGAAACGAC”: the “apparent Kd” value was 0.0849 µM under setting [3] and 0.0169 µM under setting [4]. Turning to “AGUUAAUAUCGAGGAUAUCUCAUGGAUACAUGAGGAUCACCCAUGUGAAUGGGAGAAGGCGAUAUUAACAGCAUGUUACAUGCA”, the “apparent Kd” value by setting is: under setting [1], 0.032 µM; under setting [2], 0.00705 µM.

Regarding “GGUACCCUGGUUCUUCAAAAUACAUGAGGAUCACCCAUGUACUAGGAUAUCGCGCGAACCCUCGCUGAGAAGGAGUCGAUGGGC”, the “apparent Kd” value under setting [3] amounted to 0.022 µM and the “apparent Kd” value under setting [4] was 0.0234 µM. The corresponding values for “GGUGGUGAGCAAGGAUAUCGCCACUGCGUGACCUCACAACGGAUACAUGAGGAUCACCCAUGUGGCGAGAAGGUGCGGGAACGG” are 0.0294 µM and 0.044 µM. The corresponding values for “CAAAUUAGCGAGAAGGAGCGCCCGUAGGUACAUGAGGAUCACCCAUGUCCUUUGUGCUCUACGCGCUAGGAUAUCGAUAAACAG” are 0.0128 µM and 0.0994 µM. The matching figures for “AAUAUGUUGCAGAAGGCCAUGGUGUGGUAGUGCCUCAUGACAUGAGGAUCACCCAUGUCUGUGAUGGAGGAUAUGCAAUAUAUU”: 0.0673 µM and 0.152 µM. Take “CUCAUGUGAGGAUAUCAGUAGUAAAAAAAUAAAAUUACUACUGAGAAGGCACAUGAGGAUCACCCAUGUGCCAA”: the “apparent Kd” value runs as follows: under setting [3], 0.0161 µM; under setting [4], 0.0286 µM. The corresponding values for “ACACGGUAUGUAGGAUAUGCAUAGCAUUGCUAUGCAGAAGGACAUGAGGAUCACCCAUGUAUGUAUUCCAUACUAAUCCCGUGG” are 0.00577 µM and 0.00574 µM. Consider “AGUUACAAACACAACAUGAGGAUCACCCAUGUACUCUCAUGUAAGGAUAUACAUUCGUAUAGAAAGUAGAAGGUACUAAUUAUG”, for which the “apparent Kd” value runs as follows: under setting [1], 0.515 µM; under setting [2], 0.34 µM. Turning to “AAUUCGUUCUAGAAGGUGCAUUUUUUAAACAUGCAAGGAUAUAGACAUGAGGAUCACCCAUGUCUAUGAGACAUCGGCCUCCUG”, the “apparent Kd” value worked out at 0.0063 µM under setting [3] and 0.0133 µM under setting [4]. For the sequence “GGUGUACAUGAGGAUCACCCAUGUCGACCGCUCACAGGAUAUUUAAUACAAACUGGUAGCGGAGAAGGGUGAGGAA”, the “apparent Kd” value is, setting by setting: under setting [1], 0.295 µM; under setting [2], 0.312 µM. As for “AUCAGCUCGUCAGGAUAUACGUCACUGCGUCAGCAGUGUGGUAAGAUCACAUGAGGAUCACCCAUGUAGAAGGGACGAGAUGAU”, the “apparent Kd” value was 0.0138 µM under setting [3] and 0.247 µM under setting [4]. As for “GUCAUGUAAGGAUAUCUUACAUGUGACUUCGGUCACUGUCAAGAGAAGGUACAUGAGGAUCACCCAUGUUCGAC”, the “apparent Kd” value by setting is: under setting [3], 0.0172 µM; under setting [4], 0.0218 µM. “UGGUCGGAGACAGGAUAUGUGACUGCAUAGUGCACAGAAGGGUCUACAUGAGGAUCACCCAUGUCACCGAACACCAAACAACAA”: the “apparent Kd” value runs as follows: under setting [1], 0.412 µM; under setting [2], 0.0413 µM.

Take “GCUAUAGAUGUAGGAUAUCAUAUAGAAGCUAUGUGAGAAGGACAUGAGGAUCACCCAUGUCAAUGGAUGGAGAGAAGUUAUGGC”: the “apparent Kd” value turned out to be 0.0753 µM under setting [3] and 0.104 µM under setting [4]. As for “AUAUCUUGUCGAGGAUAUGUUGUAUUGAUCUGAAAACAUGAGGAUCACCCAUGUAUACGGUGGGAACAGAAGGUGGAUGUAGAA”, the “apparent Kd” value reads like this: under setting [3], 0.318 µM; under setting [4], 0.356 µM. Regarding “UAGGUCAUCUGAGGAUAUCGAACUCAAAGGCUACGAGAAGGCAGACUGACAUGAGGAUCACCCAUGUACCGGGAAGAUGCCUCC”, the “apparent Kd” value turned out to be 0.0146 µM under setting [3] and 0.13 µM under setting [4]. “AGCUGUGGCCGAGGAUAUCUAUCCAAUAAAACCGAAAUAUAAUCGGACAUGAGGAUCACCCAUGUAGAGAAGGCGGUCUCAGCA”: the “apparent Kd” value is, setting by setting: under setting [3], 0.0224 µM; under setting [4], 0.0305 µM. In the case of “UCGCCAGGUACAGGAUAUGUGGAUCGGUCAAGUAACUCGCCGAACAUGAGGAUCACCCAUGUAUCACAGAAGGGUGCCUCAAAG”, the “apparent Kd” value is, setting by setting: under setting [1], 0.223 µM; under setting [2], 0.0109 µM. Regarding “AGUCAGAGCAGAGGAUAUAUACAUGAGGAUCACCCAUGUGACUGACUACGCUAGAAAUAGCGUGUAUAGAAGGCUGCUCUGACA”, the “apparent Kd” value came out at 0.0402 µM under setting [3] and 0.0964 µM under setting [4]. The corresponding values for “UUAUUAAAUGUAGGAUAUGCAUAUUAUUAUUAUGCAGAAGGACAUGAGGAUCACCCAUGUAUAUUAUUAUUAUUUAUUAUAUAU” are 0.0448 µM and 0.0656 µM. The corresponding values for “AGCUAGUCAGGAUAUACGAACAUGUCAUUAGACGUGAAGGGACAUGAGGAUCACCCAUGUAGAAGGGACUAGCA” are 0.04 µM and 0.134 µM. As to “UUGGACCUAGGAUAUACAUGAGGAUCACCCAUGUUGGCGCACGCCCACCUGGACCCGAGUAGAAGGAGGAAAAU”, the “apparent Kd” value runs as follows: under setting [3], 0.0261 µM; under setting [4], 0.0784 µM. The matching figures for “UUUUUGUGAGGAUAUCAGUAGUAAAUAAAUAAAAUUACUACUGAGAAGGCACAUGAGGAUCACCCAUGUUUUUU”: 0.0404 µM and 0.0951 µM. For the sequence “GACAUCGCAGGAUAUUAUUGUUUGUACAUGAGGAUCACCCAUGUUAAUUGGGUUAAUGUUUAAGAAGGGCGGUGUC”, the “apparent Kd” value by setting is: under setting [3], 0.642 µM; under setting [4], 0.557 µM.

On to “AGGGUAGUAGGAUAUACAUGAGGAUCACCCAUGUUUCCUUUACGUGACUGGUCCUAGUGUAGAAGGGCUAGCAC”, for which the “apparent Kd” value was 0.0158 µM under setting [3] and 0.0148 µM under setting [4].
